Experimental data from ChEMBL document CHEMBL1126550, “Nanomolar-affinity, non-peptide oxytocin receptor antagonists” (J Med Chem, 1993).

Tests used:
Rattus norvegicus [1] = assay: Tested for inhibition of OT-stimulated uterine activity in the rat after an intravenous dose; assay type: functional
Vasopressin V1 receptor = Vasopressin V1 receptor (Rattus norvegicus, UniProt P48974+P30560); assay: Inhibition of radioligand [3H]AVP binding to the vasopressin V1 receptor in rat liver tissue
Method in brief: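 Crude membranes from male rat liver (V1 sites) competed with 1 nM [3H]AVP (80–90 Ci/mmol). Equilibrium 30 min, 30 °C, buffer 100 mM Tris-HCl, 5 mM MgCl2, 0.1% BSA, 50 μM PMSF, 50 μg/mL bacitracin, pH 8.0. 10 μM unlabeled AVP for nonspecific binding. Filtration through glass-fiber filters. IC50 from linear regression over seven concentrations.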

Vasopressin V2 receptor = Vasopressin V2 receptor (Rattus norvegicus, UniProt Q00788); assay: Inhibition of radioligand [3H]-AVP binding to the vasopressin V2 receptor in rat kidney tissue
Method in brief: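 [3H]AVP (80–90 Ci/mmol) at 2 nM competed on crude membranes from male rat kidney medulla (V2 sites). Equilibrium 30 min at 30 °C in 100 mM Tris-HCl, 5 mM MgCl2, 0.1% BSA, 50 μM PMSF, 50 μg/mL bacitracin, pH 8.0. Nonspecific binding with 10 μM unlabeled AVP. Glass-fiber filtration. IC50 by linear regression of % inhibition vs log concentration, seven concentrations.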

Oxytocin receptor [2] = biological target: T1, Oxytocin receptor (Homo sapiens, UniProt P30559); assay: Tested against human uterine OT receptor
T1 sequence (P30559 whole entry): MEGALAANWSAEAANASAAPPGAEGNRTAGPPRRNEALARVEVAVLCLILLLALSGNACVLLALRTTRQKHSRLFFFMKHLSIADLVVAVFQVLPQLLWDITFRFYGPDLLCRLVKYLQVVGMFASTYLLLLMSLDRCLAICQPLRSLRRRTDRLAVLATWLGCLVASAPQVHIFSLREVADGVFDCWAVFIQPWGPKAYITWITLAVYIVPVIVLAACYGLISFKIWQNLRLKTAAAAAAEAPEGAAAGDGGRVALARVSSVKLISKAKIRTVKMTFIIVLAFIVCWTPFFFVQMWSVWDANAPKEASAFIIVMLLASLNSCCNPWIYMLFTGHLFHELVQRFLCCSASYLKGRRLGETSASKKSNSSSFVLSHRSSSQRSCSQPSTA

Oxytocin receptor [3] = biological target: T2, Oxytocin receptor (Rattus norvegicus, UniProt P70536); assay: Tested against rat uterine OT receptor
T2 sequence (P70536 whole entry): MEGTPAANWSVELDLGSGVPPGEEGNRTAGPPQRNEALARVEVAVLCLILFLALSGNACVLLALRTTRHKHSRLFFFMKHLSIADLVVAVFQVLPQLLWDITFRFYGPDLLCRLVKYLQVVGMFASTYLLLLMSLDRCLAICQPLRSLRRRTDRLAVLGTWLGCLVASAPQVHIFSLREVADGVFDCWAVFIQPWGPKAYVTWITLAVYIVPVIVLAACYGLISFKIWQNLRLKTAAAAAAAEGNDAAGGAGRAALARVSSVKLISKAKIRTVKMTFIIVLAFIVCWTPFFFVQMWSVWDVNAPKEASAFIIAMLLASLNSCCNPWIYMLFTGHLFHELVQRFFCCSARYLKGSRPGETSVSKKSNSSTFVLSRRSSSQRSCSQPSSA
Method in brief: (§1)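 Uteri taken from rats given diethylstilbestrol dipropionate (0.3 mg/kg ip, 18–24 h before), crude membranes. 1 nM [3H]OT (30–60 Ci/mmol), equilibrium 60 min at 22 °C in 50 mM Tris-HCl, 5 mM MgCl2, 0.1% BSA, pH 7.4. Nonspecific binding with 1 mM unlabeled OT. Filtered on glass fiber. Initial single-concentration screen, then IC50 from seven concentrations by linear regression.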

Oxytocin receptor [4] = biological target: T2, Oxytocin receptor; assay: Inhibition of radioligand [3H]oxytocin binding at the oxytocin (OT) receptor in rat uterine tissue; method in brief: as §1
Rattus norvegicus [5] = species: Rattus norvegicus; assay: Tested for antagonistic activity in isolated rat uterus; assay type: functional; conditions: read-out: pA2 (converted)

Sequence of Vasopressin V2 receptor (Q00788 whole entry): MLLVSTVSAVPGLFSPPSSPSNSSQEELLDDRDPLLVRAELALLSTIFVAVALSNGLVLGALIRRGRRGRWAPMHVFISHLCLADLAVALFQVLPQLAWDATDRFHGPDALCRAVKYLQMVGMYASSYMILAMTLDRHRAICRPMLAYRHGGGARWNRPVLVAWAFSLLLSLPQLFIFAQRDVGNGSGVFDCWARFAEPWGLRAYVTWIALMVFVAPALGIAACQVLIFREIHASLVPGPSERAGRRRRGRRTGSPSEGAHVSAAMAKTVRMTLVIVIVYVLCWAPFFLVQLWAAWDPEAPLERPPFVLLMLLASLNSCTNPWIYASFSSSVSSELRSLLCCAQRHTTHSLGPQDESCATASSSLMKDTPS

Row | Compound | IC50 (Vasopressin V1 receptor) [µM] | IC50 (Vasopressin V2 receptor) [µM] | Ki (Oxytocin receptor [2]) [µM] | Ki (Oxytocin receptor [3]) [µM] | IC50 (Oxytocin receptor [4]) [µM] | AD50 (Rattus norvegicus [1]) [mg/kg] | Kb (Rattus norvegicus [5]) [µM]
1 | CC1(C)[C@@H]2CC[C@@]1(CS(=O)(=O)N1CCC3(CCc4ccccc43)CC1)[C@@H](NC(=O)Cc1c[nH]cn1)C2 | 5.6 | 17 | 0.061 | 0.026 | 0.052 | 1.5 | 0.0117
2 | CC1(C)[C@@H]2CC[C@@]1(CS(=O)(=O)N1CCC3(CCc4ccccc43)CC1)[C@@H](N1C(=O)NC(Cc3c[nH]cn3)C1=O)C2 (single isomer, unassigned; isomer A) | 0.6 | 2 | – | – | 0.016 | – | –
3 | CC1(C)[C@@H]2CC[C@@]1(CS(=O)(=O)N1CCC3(CCc4ccccc43)CC1)[C@@H](NC(=O)NC1CN3CCC1CC3)C2 (single isomer, unassigned; isomer B) | 2.1 | 11 | – | – | 0.037 | – | –
4 | CC1(C)[C@@H]2CC[C@@]1(CS(=O)(=O)N1CCC3(CCc4ccccc43)CC1)[C@@H](N1C(=O)NC(Cc3c[nH]cn3)C1=O)C2 (stereo in doubt) | 0.42 | 1.4 | – | – | 0.013 | – | –

The next lines start with results.

Row | IC50 (Vasopressin V1 receptor) [µM] | IC50 (Vasopressin V2 receptor) [µM] | Ki (Oxytocin receptor [2]) [µM] | Ki (Oxytocin receptor [3]) [µM] | IC50 (Oxytocin receptor [4]) [µM] | Compound | AD50 (Rattus norvegicus [1]) [mg/kg] | Kb (Rattus norvegicus [5]) [µM]
5 | 2.2 | 3.3 | – | – | 0.011 | CC1(C)[C@@H]2CC[C@@]1(CS(=O)(=O)N1CCC3(CCc4ccccc43)CC1)[C@@H](NC(=O)C(CCS(C)(=O)=O)c1c[nH]cn1)C2 (single isomer, unassigned; isomer B) | – | –
6 | 1.5 | 2.9 | – | – | 0.011 | CC1(C)[C@@H]2CC[C@@]1(CS(=O)(=O)N1CCC3(CCc4ccccc43)CC1)[C@@H](NC(=O)C(CCS(C)(=O)=O)c1c[nH]cn1)C2 (stereo in doubt) | – | –
